Assays:
RAW264.7 [1] = experiment: Cytotoxicity against LPS-stimulated mouse RAW264.7 cells assessed as cell viability at 50 uM after 24 hrs by MTT assay; assay type: cell-based; conditions: raw264.7, 24 h
Summary of the method: (§1)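 MTT viability assay on RAW 264.7 cells at up to 50 µM for 24 h, run both with and without LPS.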

RAW264.7 [2] = experiment: Cytotoxicity against mouse RAW264.7 cells assessed as cell viability at 50 uM after 24 hrs by MTT assay; assay type: cell-based; conditions: raw264.7, 24 h; summary of the method: as §1
RAW264.7 [3] = experiment: Antiinflammatory activity in mouse RAW264.7 cells assessed as inhibition of LPS-stimulated NO production treated 1 hr before LPS challenge measured after 24 hrs by Griess reagent assay; assay type: functional, cell-based
Summary of the method: (§2)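 Culture medium (phenol red-free) collected after 1 h compound pretreatment then 24 h with LPS 1 µg/mL; mixed 1:1 with Griess reagent (1% sulfanilamide in 5% phosphoric acid plus 0.1% naphthylethylenediamine-HCl), 10 min room temperature, absorbance 550 nm. Nitrite quantified against NaNO2 serial-dilution standard curve, fresh medium as blank. L-NIL 10 µM positive control; means ± S.E.M., three independent experiments.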

RAW264.7 [4] = experiment: Antiinflammatory activity in mouse RAW264.7 cells assessed as decrease in LPS-stimulated PGE2 production treated 1 hr before LPS challenge measured after 24 hrs by enzyme immunoassay; assay type: functional, cell-based
Summary of the method: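 Cells pre-incubated 1 h with compound (5, 25, 50 µM tested), then LPS 1 µg/mL for 24 h; PGE2 in culture medium quantified by EIA kit per manufacturer. NS-398 10 µM positive control; means ± S.E.M. of three independent experiments, Student's t-test versus LPS-treated group.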

RAW264.7 [5] = experiment: Antiinflammatory activity in LPS-stimulated mouse RAW264.7 cells assessed as PGE2 production at 10 uM treated 1 hr before LPS challenge measured after 24 hrs by enzyme immunoassay (RVb=11.5 +/- 0.36 uM); assay type: functional
RAW264.7 [6] = experiment: Antiinflammatory activity in LPS-stimulated mouse RAW264.7 cells assessed as NO production at 10 uM treated 1 hr before LPS challenge measured after 24 hrs by Griess reagent assay (RVb= 28.72 +/- 1.31 uM); assay type: functional; summary of the method: as §2
RAW264.7 [7] = experiment: Antiinflammatory activity in LPS-stimulated mouse RAW264.7 cells assessed as TNFalpha production at 25 uM treated 1 hr before LPS challenge measured after 24 hrs by enzyme immunoassay (RVb=46.7 +/- 4.8 uM); assay type: functional
RAW264.7 [8] = experiment: Antiinflammatory activity in LPS-stimulated mouse RAW264.7 cells assessed as TNFalpha production at 5 uM treated 1 hr before LPS challenge measured after 24 hrs by enzyme immunoassay (RVb=46.7 +/- 4.8 uM); assay type: functional
RAW264.7 [9] = experiment: Antiinflammatory activity in LPS-stimulated mouse RAW264.7 cells assessed as TNFalpha production at 50 uM treated 1 hr before LPS challenge measured after 24 hrs by enzyme immunoassay (RVb=46.7 +/- 4.8 uM); assay type: functional

`O=C(OCc1ccc(O[C@@H]2O[C@H](CO)[C@@H](O)[C@H](O)[C@H]2O)c(O)c1)c1ccccc1` [SALVIIFOSIDE A] was tested, and the Activity (RAW264.7 [1]) was “Non-toxic”, the Activity (RAW264.7 [2]) was “Non-toxic” and the Activity (RAW264.7 [3]) was “Dose-dependent effect”. For the same compound, the Activity (RAW264.7 [4]) was “Dose-dependent effect”.
`CS(=O)(=O)Nc1ccc([N+](=O)[O-])cc1OC1CCCCC1` [NS-398] gave an Activity (RAW264.7 [5]) of 3.2 ng/mL.
In the case of `CC(=N)NCCCC[C@H](N)C(=O)O` [L-NIL], the Activity (RAW264.7 [6]) is reported as 11.3 µM.
In the case of `COc1ccccc1/C=C/C(=O)OCc1ccc(O[C@@H]2O[C@H](CO)[C@@H](O)[C@H](O)[C@H]2O)c(O)c1` [SALVIIFOSIDE C], the Activity (RAW264.7 [1]) is reported as “Non-toxic”, the Activity (RAW264.7 [2]) is reported as “Non-toxic” and the Activity (RAW264.7 [3]) is reported as “Dose-dependent effect”. For the same compound, the Activity (RAW264.7 [4]) was “Dose-dependent effect”.
In the case of `O=C(/C=C/c1ccccc1O)OCc1ccc(O[C@@H]2O[C@H](CO)[C@@H](O)[C@H](O)[C@H]2O)c(O)c1` [SALVIIFOSIDE B], the Activity (RAW264.7 [1]) is reported as “Non-toxic”, the Activity (RAW264.7 [2]) is reported as “Non-toxic” and the Activity (RAW264.7 [7]) is reported as 24.4 ng/mL. For the same compound, the Activity (RAW264.7 [3]) was “Dose-dependent effect”, the Activity (RAW264.7 [4]) was “Dose-dependent effect” and the Activity (RAW264.7 [8]) was 43.2 ng/mL. The Activity (RAW264.7 [9]) was 11.2 ng/mL.
